By Papp A→B is commonly meant how fast a substance crosses the layer from the apical side. Broadly, the bioavailability is dose-corrected exposure relative to a reference, in per cent. Higher therefore signals good availability. For orientation: Tmax means the time at which the peak concentration occurs. Usually Cmax stands for the highest concentration seen after dosing.

Series [1] can be described thus: Volume of distribution at steady state in NCR nude mouse at 5 mg/kg, iv. The format is ADME, organism-based. Also on record: dose 5 mg/kg, route intravenous. As to conditions: in vivo, read-out: Vdss. Summed up:
(§1)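 Female NCR nude mice given a single 5 mg/kg IV or oral dose as a solution in 35:10:15:40 PEG400:EtOH:PG:H2O. Plasma concentration-time profiles were used to derive Cmax, Tmax, Vss, CL, half-life and bioavailability.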

The nature of series [2]: Apparent permeability across apical to basolateral side in MDCK cells at 10 uM by LC-MS/MS analysis. The format is ADME, cell-based, Canis lupus familiaris. The settings on record: dog. Summed up: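 Apparent permeability, Papp A-B, measured across MDCK cell monolayers. Mean of at least two runs.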
Series [3] in a line: Oral bioavailability in NCR nude mouse at 5 mg/kg. The format is ADME, organism-based. As to conditions: in vivo. Summed up: as §1
A short description of series [4]: Tmax in NCR nude mouse at 5 mg/kg, po. The settings on record: in vivo. The format is ADME, organism-based. Set-up: dose 5 mg/kg, route oral. Summed up:
as §1

Series [5] is described as follows: Cmax in NCR nude mouse at 5 mg/kg, po. The format is ADME, organism-based. Also on record: dose 5 mg/kg, route oral. The settings on record: in vivo. Summed up: as §1

As for `Cc1ccc(S(=O)(=O)c2ccc(CNC(=O)N3Cc4ccncc4C3)cc2)cn1`, the Vd in series [1] turned out to be 2.04 L/kg. In series [2], the Papp A→B at 10 µM is 2.5 ×10⁻⁶ cm/s. Besides, the bioavailability in series [3] turned out to be 20.3%. Further, the Tmax in series [4] is 15 min. The molecule also came in with a Cmax in series [5] of 330 nM.

In the case of `O=C(NCc1ccc(S(=O)(=O)C2CCN(C3CCOCC3)CC2)cc1)N1Cc2ccncc2C1`, the Papp A→B at 10 µM in series [2] was found to be 0.1 ×10⁻⁶ cm/s.

Regarding `CC(C)n1cc(S(=O)(=O)c2ccc(CNC(=O)N3Cc4ccncc4C3)cc2)cn1`, in series [2], the Papp A→B at 10 µM was found to be 4.1 ×10⁻⁶ cm/s.

Consider `O=C(NCc1ccc(S(=O)(=O)c2ccccc2)cc1)N1Cc2ccncc2C1`, for which, in series [2], the Papp A→B at 10 µM worked out at 8.3 ×10⁻⁶ cm/s.

In the case of `O=C(NCc1ccc(S(=O)(=O)C2CCN(C3COC3)CC2)cc1)N1Cc2ccncc2C1`, the apparent permeability from apical to basolateral (Papp A→B) at 10 µM in series [2] was found to be 0.1 ×10⁻⁶ cm/s.

Consider `Nc1ccc(S(=O)(=O)c2ccc(CNC(=O)N3Cc4ccncc4C3)cc2)cn1`, for which, in series [2], the Papp A→B at 10 µM was 0.5 ×10⁻⁶ cm/s.

(Values after ChEMBL document CHEMBL2417549, “Identification of 2,3-dihydro-1H-pyrrolo[3,4-c]pyridine-derived ureas as potent inhibitors of human nicotinamide phosphoribosyltransferase (NAMPT)” (Bioorg Med Chem Lett, 2013).)
